Only some compounds are listed: those with a hit (about 3.8% of all), similar ones and a draw of the others.
hERG rescue: compounds protecting human hERG from proarrhythmic drug block; Q12809; CHO-hERG, FluxOR thallium flux, dofetilide IC70 present; activation (rescue from dofetilide block), less the hit threshold, % at 10 µM; 0.51% of 310,000 active;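 active = activation above the mean of controls blocked by dofetilide plus 5 SD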;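 also: thallium influx through hERG after potassium depolarization seen as dye fluorescence rise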
Kir21 inh: inhibitors of mouse Kir2.1 inward-rectifier potassium channel; HEK293-Kir2.1, FluxOR thallium flux fluorescence; stronger effect = lower value; B-score at 10 µM; 0.85% of 310,000 active;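 active = fluorescence ratio B-score at or below minus 3 SD of library scores, with starting-brightness B-score within 2 SD, cut at about -4.2 in these data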;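 also: channel flux triggered by added potassium and thallium sulfate stimulus; B-score of peak minus minimum fluorescence over baseline after thallium stimulus; more negative B-score means stronger Kir2.1 block with less thallium influx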
KCNQ1 pot: potentiates or activates the human KCNQ1 potassium channel | P51787 | CHO-K1 KCNQ1, thallium flux FluxOR fluorescence; stronger effect = higher value | B-score at 10 µM | 0.35% of 310,000 active | AID 2648;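 active = fluorescence ratio B-score, a plate-corrected score, at least three library SD, with initial intensity B-score within 5 SD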
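Assay system: CHO-K1 cells stably expressing KCNQ1; Medium: assay buffer with matched DMSO; Also added: K+/Tl+ depolarizing stimulus; Dosing: single dose; Timing: dye 90 min, compound 20 min, room temperature; Measured by: kinetic FluxOR thallium fluorescence, 10-s 1-Hz baseline, 110-s post-stimulus read; Read-out: peak-minus-minimum fluorescence over initial fluorescence, negative-control normalized, B-scored.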
KCNK3 inh: human KCNK3 channel inhibition, primary screen; AID 602410; 0.84% of 340,000 active; CHO-KCNK3 thallium flux, FluxOR fluorescence; stronger effect = lower value; O14649; B-score at 10 µM;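 active = B-score under library mean minus 4 SD, starting fluorescence ratio at most library mean plus 5 SD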;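 also: more negative B-score means stronger inhibition of thallium flux through KCNK3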
Target sequence (O14649 whole entry, looked up): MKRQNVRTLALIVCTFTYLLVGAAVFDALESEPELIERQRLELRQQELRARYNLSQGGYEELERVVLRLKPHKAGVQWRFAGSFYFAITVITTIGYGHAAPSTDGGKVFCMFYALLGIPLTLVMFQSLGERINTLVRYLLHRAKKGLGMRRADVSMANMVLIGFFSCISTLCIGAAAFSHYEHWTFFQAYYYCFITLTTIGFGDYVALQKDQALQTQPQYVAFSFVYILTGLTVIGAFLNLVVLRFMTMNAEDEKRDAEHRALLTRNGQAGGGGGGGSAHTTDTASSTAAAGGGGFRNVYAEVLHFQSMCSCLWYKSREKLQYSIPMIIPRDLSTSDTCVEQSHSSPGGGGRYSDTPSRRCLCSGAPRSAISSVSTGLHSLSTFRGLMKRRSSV
KCNK9 block: inhibitors of human KCNK9 two-pore domain potassium channel. Q9NPC2. HEK293 KCNK9, FluxOR thallium flux fluorescence; stronger effect = lower value. B-score at 10 µM. 1.2% of 310,000 active;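 active = ratio B-score over 3 SD below the library mean, with starting fluorescence within 5 SD of its mean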;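 also: negative B-score means less thallium flux so channel inhibition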
KCNQ1 inh: human KCNQ1 channel inhibition | AID 2642 | CHO-K1 KCNQ1, FluxOR thallium flux fluorescence; stronger effect = higher value | 1.3% of 310,000 active | B-score at 10 µM;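 active = compounds whose thallium flux B-score, printed positive for inhibition, exceeds three library SD while starting fluorescence stays within three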;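 also: channel opened by potassium depolarization with thallium stimulus after 20 min compound exposure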
KCNK3 inh conf: confirmation of human KCNK3 two-pore domain potassium channel inhibitors. 99% of 2,400 active. ratio percent of control, % at 10 µM. shares compounds with KCNK3 inh. CHO-KCNK3 thallium flux, FluxOR fluorescence; 0% buffer, 100% carvedilol maximal block;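 active = ratio percent of control, averaged over triplicates, above buffer control mean plus 5 SD, cut at about 64% in these data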;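 also: ratio is the fluorescence rise from min to max over baseline after thallium stimulus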
KCNK3 uninduced: activity in cells without induced KCNK3 expression; thallium flux ratio (lower = more inhibition) at 10 µM; 40% of 2,400 active; shares compounds with KCNK3 inh; non-induced KCNK3 parental cells, FluxOR thallium flux; stronger effect = lower value;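 active = thallium flux ratio, averaged over three wells, more than 5 SD below the buffer control mean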;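 also: host cells are CHO cells without KCNK3 induction; ratio is peak minus trough fluorescence over baseline then normalized to buffer controls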
* hit, by the source's call.

For COC(=O)c1ccc(CN2CCN(CCc3ccccc3)C(CCO)C2)cc1 (centres undefined) the results were hERG rescue -15.4, Kir21 inh -0.15, KCNQ1 pot inactive, KCNK3 inh inactive, KCNK9 block inactive and KCNQ1 inh inactive.
Screening NS(=O)(=O)c1ccc(-c2c(-c3ccccc3)sc3ccccc23)cc1 returned KCNK3 inh inactive.
CN1c2ccccc2-c2nc3ccccc3n2C1c1ccccn1 (centres undefined) was read as hERG rescue -6.0, Kir21 inh -0.79, KCNQ1 pot inactive, KCNK3 inh -9.74*, KCNK9 block inactive, KCNQ1 inh inactive, KCNK3 inh conf 95.3* and KCNK3 uninduced inactive.
`COc1ccc(OC)c(C(=O)c2c(C)oc3cc([N+](=O)[O-])c(O)c([N+](=O)[O-])c23)c1` gave hERG rescue -8.8, Kir21 inh 1.67, KCNQ1 pot inactive, KCNK3 inh inactive, KCNK9 block inactive and KCNQ1 inh inactive.
CC(Oc1cccc(Cl)c1)C(=O)Nc1ccccc1C(=O)N1CCCCC1 (centres undefined) was read as hERG rescue -12.8, Kir21 inh -1.34, KCNQ1 pot inactive, KCNK3 inh inactive, KCNK9 block inactive and KCNQ1 inh inactive.
Screening c1ccc(-c2nc(-c3ccco3)n3ccccc23)cc1 returned hERG rescue -11.8, Kir21 inh 0, KCNQ1 pot inactive, KCNK3 inh -9.75*, KCNK9 block inactive, KCNQ1 inh inactive, KCNK3 inh conf 116.0* and KCNK3 uninduced 0.148*.
CCN(C(=O)COC(=O)/C=C/c1ccco1)C1CCCCC1 was read as KCNK3 inh inactive.
For CCN(CC)S(=O)(=O)c1ccc(NC(=O)c2cccs2)cc1 the results were hERG rescue -13.9, Kir21 inh -0.14, KCNQ1 pot inactive, KCNK3 inh -10.5*, KCNK9 block inactive, KCNQ1 inh inactive, KCNK3 inh conf 82.7* and KCNK3 uninduced inactive.
`Clc1ccc(C2Nc3ccccc3-n3cccc32)cc1` (centres undefined) gave hERG rescue -12.3, Kir21 inh 0.34, KCNQ1 pot inactive, KCNK3 inh -12.7*, KCNK9 block inactive, KCNQ1 inh inactive, KCNK3 inh conf 114.0* and KCNK3 uninduced 0.156*.
Screening Cc1nc(N2CCN(C(=O)c3cccs3)CC2)c2c3c(sc2n1)CCCC3 returned hERG rescue -10.7, Kir21 inh -0.55, KCNQ1 pot inactive, KCNK3 inh -10.4*, KCNK9 block inactive, KCNQ1 inh inactive, KCNK3 inh conf 91.7* and KCNK3 uninduced inactive.
For CCC(C)NS(=O)(=O)c1ccc(F)c(C(=O)Nc2c(F)cc(F)cc2Br)c1 (centres undefined) the results were hERG rescue 1.8, Kir21 inh 0.16, KCNQ1 pot inactive, KCNK3 inh inactive, KCNK9 block inactive and KCNQ1 inh inactive.
For O=C(NCc1ccc2c(c1)OCO2)c1ccc(CSCc2ccc(Cl)cc2)o1 the results were hERG rescue -8.2, Kir21 inh -0.07, KCNQ1 pot inactive, KCNK3 inh -8.79*, KCNK9 block inactive, KCNQ1 inh inactive, KCNK3 inh conf 96.3* and KCNK3 uninduced 0.138*.
For CCn1c(SCC(=O)Nc2cccc(F)c2)nc2c(c1=O)SC(C)C2 (centres undefined) the results were hERG rescue -7.1, Kir21 inh -0.85, KCNQ1 pot inactive, KCNK3 inh -8.86*, KCNK9 block inactive, KCNQ1 inh inactive, KCNK3 inh conf 88.0* and KCNK3 uninduced inactive.
For O=C(c1ccc(-c2ccccc2)cc1)C1CCCN(Cc2ccncc2)C1 (centres undefined) the results were hERG rescue -23.7, Kir21 inh 0.02, KCNQ1 pot inactive, KCNK3 inh -10.4*, KCNK9 block inactive, KCNQ1 inh inactive, KCNK3 inh conf 128.7* and KCNK3 uninduced inactive.

Assay outcomes (PubChem BioAssay)
